Source: PMC5433042 (Chemical Science, 2014)

Tests used:
HeLa cells = assay: Resazurin cell viability assay, HeLa; format: cell-based, human
Summary of the method: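 HeLa cells are kept in DMEM with 5% FCS, penicillin/streptomycin, at 37 °C and 5% CO2. Cells are seeded in triplicate at 4 × 10^3 per well one day ahead, then exposed 48 h to increasing concentrations diluted in medium from 10 mg mL−1 DMSO stocks. Medium is then replaced with resazurin (0.2 mg mL−1 final) for 4 h at 37 °C, and resorufin fluorescence is read at ex 540/em 590 nm.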

B. subtilis 168 [1] = assay: Cell wall integrity assay; format: cell-based, Bacillus subtilis; details: 8 μg mL^–1 (2× MIC), nisin 0.75 μg mL^–1; 15 minutes
B. subtilis 168 [2] = assay: BacLight membrane disruption assay; format: cell-based, Bacillus subtilis; details: 8 μg mL^–1 (2× MIC), nisin 0.75 μg mL^–1; 15 minutes
Summary of the method: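 B. subtilis 168 is grown in Belitzky minimal medium to early log phase and exposed for 15 min; untreated aliquot serves as control. Cells are stained 15 min with a 1:1 SYTO 9/propidium iodide mix (1 μL per mL cells), washed twice in 100 mM Tris/1 mM EDTA pH 7.5, then examined by fluorescence microscopy. Red or orange cells in the overlay indicate permeabilized membranes.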

[3] = tested on: B. subtilis 1981 GFP-MinD; assay: GFP-MinD delocalization assay; format: cell-based, Bacillus subtilis; details: 8 μg mL^–1 (2× MIC), nisin 0.75 μg mL^–1; 15 minutes

Compound | IC50 HeLa (HeLa cells; 48 h) [μg mL^–1] | IC50 (HeLa cells; read-out: IC50 HeLa, 48 h) [µM] | cell wall integrity after acetic acid/methanol fixation (B. subtilis 168 [1]) | membrane permeabilization, BacLight staining (B. subtilis 168 [2]) | GFP-MinD localization (membrane depolarization) [3]
N.N.[Cl][Pt][Cl] [Cisplatin] | 3.5 ± 0.9 | 11.5 ± 2.9 | – | – | –
nisin (ITSISLCTPGCKTGALMGCNMKTATCHCSIHVSK; not fully specified; Lantibiotic nisin-A; UniProt P13068 24-57, looked up) | – | – | membrane extrusions | red fluorescencing cells | MinD delocalization
